Measurements reported in ChEMBL document CHEMBL1145426, “Albumin binding of short cationic antimicrobial micropeptides and its influence on the in vitro bactericidal effect” (J Med Chem, 2007).
≈ marks a conversion by molar mass, not a printed value. Where a SMILES comes first, the peptide text is derived from it. [ ]: non-standard residue; d: D form. The star is where a group is joined. Bip = N[C@@H](Cc1ccc(-c2ccccc2)cc1)C(=O)O; NHPhenethyl = c1ccc(CCN*)cc1; NHBn = c1ccc(CN*)cc1; NHiPr = CC(C)N*

Molecular target: not listed separately
Assay: Binding affinity to HSA 2 by isothermal titration calorimetry
Set-up: species or system Homo sapiens
Procedure, shortened: (§1)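 ITC at 25 °C with 1 mL cell. Peptide (2.1 mM) injected in 20 aliquots of 5 µL, 400 s apart, into stirred (200 rpm) albumin (0.11 mM) in 50 mM Tris-HCl, 10 mM CaCl₂, pH 8.2. Dilution heats from peptide-into-buffer titrations were subtracted. First injection excluded. Isotherm fitted to a one-site model; KD = 1/Ka.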
For `N=C(N)NCCC[C@H](NC(=O)[C@H](Cc1ccc(-c2ccccc2)cc1)NC(=O)[C@@H](N)CCCNC(=N)N)C(=O)NCc1ccccc1` (H-Arg-[Bip]-Arg-NHBn), the Kd was 15.5 µM. Work on `N=C(N)NCCC[C@H](NC(=O)[C@H](Cc1ccc(-c2ccccc2)cc1)NC(=O)[C@@H](N)CCCNC(=N)N)C(=O)N(Cc1ccccc1)Cc1ccccc1` yielded a Kd of 15.9 µM. In the case of `CC(C)NC(=O)[C@H](CCCNC(=N)N)NC(=O)[C@H](Cc1ccc(-c2ccccc2)cc1)NC(=O)[C@@H](N)CCCNC(=N)N` (H-Arg-[Bip]-Arg-NHiPr), the Kd is reported as 18.2 µM.

Molecular target: not listed separately
Assay: Binding affinity to BSA 2 by isothermal titration calorimetry
Set-up: species or system Bos taurus
Procedure, shortened: as §1
Compound `N=C(N)NCCC[C@H](NC(=O)[C@H](Cc1ccc(-c2ccccc2)cc1)NC(=O)[C@@H](N)CCCNC(=N)N)C(=O)NCc1ccccc1` (H-Arg-[Bip]-Arg-NHBn) has a Kd of 13 µM. In the case of `N=C(N)NCCC[C@H](NC(=O)[C@H](Cc1ccc(-c2ccccc2)cc1)NC(=O)[C@@H](N)CCCNC(=N)N)C(=O)N(Cc1ccccc1)Cc1ccccc1`, the Kd is reported as 12.3 µM. Compound `CC(C)NC(=O)[C@H](CCCNC(=N)N)NC(=O)[C@H](Cc1ccc(-c2ccccc2)cc1)NC(=O)[C@@H](N)CCCNC(=N)N` (H-Arg-[Bip]-Arg-NHiPr) has a Kd of 14.5 µM.

System: Staphylococcus aureus
Assay: Antibacterial activity against Staphylococcus aureus ATCC 25923 by microdilution method
Type: functional
Procedure, shortened: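 Standard broth microdilution MIC against S. aureus ATCC 25923, without albumin. Run in triplicate.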
`CCN(Cc1ccccc1)C(=O)[C@H](CCCNC(=N)N)NC(=O)[C@H](Cc1ccc(-c2ccccc2)cc1)NC(=O)[C@@H](N)CCCNC(=N)N` showed an MIC of 5 µg/mL (≈ 7.45 µM). With `C[C@@H](CNC(=O)[C@H](CCCNC(=N)N)NC(=O)[C@H](Cc1ccc(-c2ccccc2)cc1)NC(=O)[C@@H](N)CCCNC(=N)N)c1ccccc1` the MIC was 4 µg/mL (≈ 5.96 µM). In the case of `CN(Cc1ccccc1)C(=O)[C@H](CCCNC(=N)N)NC(=O)[C@H](Cc1ccc(-c2ccccc2)cc1)NC(=O)[C@@H](N)CCCNC(=N)N`, the MIC is reported as 7 µg/mL (≈ 10.7 µM). Compound `C[C@H](CNC(=O)[C@H](CCCNC(=N)N)NC(=O)[C@H](Cc1ccc(-c2ccccc2)cc1)NC(=O)[C@@H](N)CCCNC(=N)N)c1ccccc1` has an MIC of 4 µg/mL (≈ 5.96 µM). With `N=C(N)NCCC[C@H](NC(=O)[C@H](Cc1ccc(-c2ccccc2)cc1)NC(=O)[C@@H](N)CCCNC(=N)N)C(=O)NCCc1ccccc1` (H-Arg-[Bip]-Arg-NHPhenethyl) the MIC was 4 µg/mL (≈ 6.09 µM). Compound `N=C(N)NCCC[C@H](NC(=O)[C@H](Cc1ccc(-c2ccccc2)cc1)NC(=O)[C@@H](N)CCCNC(=N)N)C(=O)NCc1ccccc1` (H-Arg-[Bip]-Arg-NHBn) has an MIC of 5 µg/mL (≈ 7.78 µM). `N=C(N)NCCC[C@H](NC(=O)[C@H](Cc1ccc(-c2ccccc2)cc1)NC(=O)[C@@H](N)CCCNC(=N)N)C(=O)N(Cc1ccccc1)Cc1ccccc1` gave an MIC of 2 µg/mL (≈ 2.73 µM). In the case of `N=C(N)NCCC[C@H](NC(=O)[C@H](Cc1ccc(-c2ccccc2)cc1)NC(=O)[C@@H](N)CCCNC(=N)N)C(=O)NCCCc1ccccc1`, the MIC is reported as 2 µg/mL (≈ 2.98 µM). Work on `CC(C)NC(=O)[C@H](CCCNC(=N)N)NC(=O)[C@H](Cc1ccc(-c2ccccc2)cc1)NC(=O)[C@@H](N)CCCNC(=N)N` (H-Arg-[Bip]-Arg-NHiPr) yielded an MIC of 47 µg/mL (≈ 79 µM).

System: Staphylococcus aureus
Assay: Antibacterial activity against Staphylococcus aureus ATCC 25923 in presence of BSA 1 by microdilution method
Type: functional
Procedure, shortened: (§2)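 Standard broth microdilution MIC against S. aureus ATCC 25923 with albumin in the assay at 0.55 mM. Albumin grades: BSA I, essentially fatty acid and globulin free, ≥99%. BSA II ≥96%. HSA I, essentially fatty acid free, ~99%. HSA II ≥96%. Run in duplicate.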
With `CCN(Cc1ccccc1)C(=O)[C@H](CCCNC(=N)N)NC(=O)[C@H](Cc1ccc(-c2ccccc2)cc1)NC(=O)[C@@H](N)CCCNC(=N)N` the MIC was 38 µg/mL. Compound `C[C@@H](CNC(=O)[C@H](CCCNC(=N)N)NC(=O)[C@H](Cc1ccc(-c2ccccc2)cc1)NC(=O)[C@@H](N)CCCNC(=N)N)c1ccccc1` has an MIC of 31 µg/mL. `CN(Cc1ccccc1)C(=O)[C@H](CCCNC(=N)N)NC(=O)[C@H](Cc1ccc(-c2ccccc2)cc1)NC(=O)[C@@H](N)CCCNC(=N)N` gave an MIC of 38 µg/mL. Work on `C[C@H](CNC(=O)[C@H](CCCNC(=N)N)NC(=O)[C@H](Cc1ccc(-c2ccccc2)cc1)NC(=O)[C@@H](N)CCCNC(=N)N)c1ccccc1` yielded an MIC of 31 µg/mL. Compound `N=C(N)NCCC[C@H](NC(=O)[C@H](Cc1ccc(-c2ccccc2)cc1)NC(=O)[C@@H](N)CCCNC(=N)N)C(=O)NCCc1ccccc1` (H-Arg-[Bip]-Arg-NHPhenethyl) has an MIC of 47 µg/mL. Compound `N=C(N)NCCC[C@H](NC(=O)[C@H](Cc1ccc(-c2ccccc2)cc1)NC(=O)[C@@H](N)CCCNC(=N)N)C(=O)NCc1ccccc1` (H-Arg-[Bip]-Arg-NHBn) has an MIC of 47 µg/mL. `N=C(N)NCCC[C@H](NC(=O)[C@H](Cc1ccc(-c2ccccc2)cc1)NC(=O)[C@@H](N)CCCNC(=N)N)C(=O)N(Cc1ccccc1)Cc1ccccc1` showed an MIC of 13 µg/mL. For `N=C(N)NCCC[C@H](NC(=O)[C@H](Cc1ccc(-c2ccccc2)cc1)NC(=O)[C@@H](N)CCCNC(=N)N)C(=O)NCCCc1ccccc1`, the MIC was 25 µg/mL. In the case of `CC(C)NC(=O)[C@H](CCCNC(=N)N)NC(=O)[C@H](Cc1ccc(-c2ccccc2)cc1)NC(=O)[C@@H](N)CCCNC(=N)N` (H-Arg-[Bip]-Arg-NHiPr), the MIC is reported as 110 µg/mL.

System: Staphylococcus aureus
Assay: Antibacterial activity against Staphylococcus aureus ATCC 25923 in presence of HSA 2 by microdilution method
Type: functional
Procedure, shortened: as §2
Compound `N=C(N)NCCC[C@H](NC(=O)[C@H](Cc1ccc(-c2ccccc2)cc1)NC(=O)[C@@H](N)CCCNC(=N)N)C(=O)NCc1ccccc1` (H-Arg-[Bip]-Arg-NHBn) has an MIC of 80 µg/mL. With `N=C(N)NCCC[C@H](NC(=O)[C@H](Cc1ccc(-c2ccccc2)cc1)NC(=O)[C@@H](N)CCCNC(=N)N)C(=O)N(Cc1ccccc1)Cc1ccccc1` the MIC was 11 µg/mL. With `CC(C)NC(=O)[C@H](CCCNC(=N)N)NC(=O)[C@H](Cc1ccc(-c2ccccc2)cc1)NC(=O)[C@@H](N)CCCNC(=N)N` (H-Arg-[Bip]-Arg-NHiPr) the MIC was 100 µg/mL.

System: Staphylococcus aureus
Assay: Antibacterial activity against Staphylococcus aureus ATCC 25923 in presence of HSA 1 by microdilution method
Type: functional
Procedure, shortened: as §2
In the case of `N=C(N)NCCC[C@H](NC(=O)[C@H](Cc1ccc(-c2ccccc2)cc1)NC(=O)[C@@H](N)CCCNC(=N)N)C(=O)NCc1ccccc1` (H-Arg-[Bip]-Arg-NHBn), the MIC is reported as 40 µg/mL. With `N=C(N)NCCC[C@H](NC(=O)[C@H](Cc1ccc(-c2ccccc2)cc1)NC(=O)[C@@H](N)CCCNC(=N)N)C(=O)N(Cc1ccccc1)Cc1ccccc1` the MIC was 6 µg/mL. `CC(C)NC(=O)[C@H](CCCNC(=N)N)NC(=O)[C@H](Cc1ccc(-c2ccccc2)cc1)NC(=O)[C@@H](N)CCCNC(=N)N` (H-Arg-[Bip]-Arg-NHiPr) gave an MIC of 113 µg/mL.

Molecular target: not listed separately
Assay: Binding affinity to HSA 1 by isothermal titration calorimetry
Set-up: species or system Homo sapiens
Procedure, shortened: as §1
Compound `N=C(N)NCCC[C@H](NC(=O)[C@H](Cc1ccc(-c2ccccc2)cc1)NC(=O)[C@@H](N)CCCNC(=N)N)C(=O)NCc1ccccc1` (H-Arg-[Bip]-Arg-NHBn) has a Kd of 15.7 µM. `N=C(N)NCCC[C@H](NC(=O)[C@H](Cc1ccc(-c2ccccc2)cc1)NC(=O)[C@@H](N)CCCNC(=N)N)C(=O)N(Cc1ccccc1)Cc1ccccc1` showed a Kd of 10.4 µM. With `CC(C)NC(=O)[C@H](CCCNC(=N)N)NC(=O)[C@H](Cc1ccc(-c2ccccc2)cc1)NC(=O)[C@@H](N)CCCNC(=N)N` (H-Arg-[Bip]-Arg-NHiPr) the Kd was 10.8 µM.

Molecular target: not listed separately
Assay: Binding affinity to BSA 1 by isothermal titration calorimetry
Set-up: species or system Bos taurus
Procedure, shortened: as §1
`CCN(Cc1ccccc1)C(=O)[C@H](CCCNC(=N)N)NC(=O)[C@H](Cc1ccc(-c2ccccc2)cc1)NC(=O)[C@@H](N)CCCNC(=N)N` gave a Kd of 17.3 µM. `C[C@@H](CNC(=O)[C@H](CCCNC(=N)N)NC(=O)[C@H](Cc1ccc(-c2ccccc2)cc1)NC(=O)[C@@H](N)CCCNC(=N)N)c1ccccc1` showed a Kd of 12.2 µM. Compound `CN(Cc1ccccc1)C(=O)[C@H](CCCNC(=N)N)NC(=O)[C@H](Cc1ccc(-c2ccccc2)cc1)NC(=O)[C@@H](N)CCCNC(=N)N` has a Kd of 6.7 µM. In the case of `C[C@H](CNC(=O)[C@H](CCCNC(=N)N)NC(=O)[C@H](Cc1ccc(-c2ccccc2)cc1)NC(=O)[C@@H](N)CCCNC(=N)N)c1ccccc1`, the Kd is reported as 12.4 µM. Work on `N=C(N)NCCC[C@H](NC(=O)[C@H](Cc1ccc(-c2ccccc2)cc1)NC(=O)[C@@H](N)CCCNC(=N)N)C(=O)NCCc1ccccc1` (H-Arg-[Bip]-Arg-NHPhenethyl) yielded a Kd of 11.1 µM. `N=C(N)NCCC[C@H](NC(=O)[C@H](Cc1ccc(-c2ccccc2)cc1)NC(=O)[C@@H](N)CCCNC(=N)N)C(=O)NCc1ccccc1` (H-Arg-[Bip]-Arg-NHBn) showed a Kd of 4.3 µM. Compound `N=C(N)NCCC[C@H](NC(=O)[C@H](Cc1ccc(-c2ccccc2)cc1)NC(=O)[C@@H](N)CCCNC(=N)N)C(=O)N(Cc1ccccc1)Cc1ccccc1` has a Kd of 10 µM. `N=C(N)NCCC[C@H](NC(=O)[C@H](Cc1ccc(-c2ccccc2)cc1)NC(=O)[C@@H](N)CCCNC(=N)N)C(=O)NCCCc1ccccc1` showed a Kd of 22.2 µM. For `CC(C)NC(=O)[C@H](CCCNC(=N)N)NC(=O)[C@H](Cc1ccc(-c2ccccc2)cc1)NC(=O)[C@@H](N)CCCNC(=N)N` (H-Arg-[Bip]-Arg-NHiPr), the Kd was 14.1 µM.

System: Staphylococcus aureus
Assay: Antibacterial activity against Staphylococcus aureus ATCC 25923 in presence of BSA 2 by microdilution method
Type: functional
Procedure, shortened: as §2
For `N=C(N)NCCC[C@H](NC(=O)[C@H](Cc1ccc(-c2ccccc2)cc1)NC(=O)[C@@H](N)CCCNC(=N)N)C(=O)NCc1ccccc1` (H-Arg-[Bip]-Arg-NHBn), the MIC was 30 µg/mL. Work on `N=C(N)NCCC[C@H](NC(=O)[C@H](Cc1ccc(-c2ccccc2)cc1)NC(=O)[C@@H](N)CCCNC(=N)N)C(=O)N(Cc1ccccc1)Cc1ccccc1` yielded an MIC of 6 µg/mL. With `CC(C)NC(=O)[C@H](CCCNC(=N)N)NC(=O)[C@H](Cc1ccc(-c2ccccc2)cc1)NC(=O)[C@@H](N)CCCNC(=N)N` (H-Arg-[Bip]-Arg-NHiPr) the MIC was 80 µg/mL.
